Paper PMC6851555 (Diabetes, Obesity & Metabolism, 2019)

What was measured:
[1] = system: DIO-C57BL/6J mice; experiment: In vivo pharmacological evaluation in diet-induced obese mice; set-up: species or system mouse; details: YR4-42 50 mg/kg
Method in brief: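 Male C57BL/6J mice (6 weeks old) on 60%-fat diet for 10 weeks, continued throughout; 16-week-old DIO mice randomised, n = 12/group, gavaged 38 days with 0.5% CMC-Na vehicle, pioglitazone 25 mg/kg or test compound 50 mg/kg; chow-fed vehicle controls. Body weight every 2 days; insulin tolerance test day 14 (AUC); day 38 liver weighed, TG/TC/FFA by kits normalised to tissue weight; mean ± SEM.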

[2] = molecular target: T1, PPARγ ligand-binding domain (LBD) (Homo sapiens, UniProt P37231); experiment: PPARγLBD-Gal4-luciferase reporter transactivation assay; format: cell-based; details: 20 μmol/L GW9662, 10 μmol/L YR4-42; Figure 1H
T1 sequence (P37231 204-505): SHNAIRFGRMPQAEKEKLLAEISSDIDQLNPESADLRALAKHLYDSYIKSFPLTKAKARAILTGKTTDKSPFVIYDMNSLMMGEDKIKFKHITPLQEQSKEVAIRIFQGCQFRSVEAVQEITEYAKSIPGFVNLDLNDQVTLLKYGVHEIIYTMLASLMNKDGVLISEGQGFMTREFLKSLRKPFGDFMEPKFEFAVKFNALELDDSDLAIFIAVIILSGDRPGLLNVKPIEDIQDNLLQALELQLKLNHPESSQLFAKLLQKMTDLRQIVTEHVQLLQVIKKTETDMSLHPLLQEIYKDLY

Row | effect of antagonist on PPARγ transactivation induced by YR4-42 [2] | Compound | hepatic TG, total cholesterol and FFA ([1]; 38th day, pioglitazone 25 mg/kg oral, Figure 3K-M) | body weight of DIO mice ([1]; oral gavage 38 days, pioglitazone 25 mg/kg, Figure 3A,B)
1 | – | CCc1ccc(CCOc2ccc(CC3SC(=O)NC3=O)cc2)nc1 (stereo not drawn) [pioglitazone] | increased | further enhanced weight gain
2 | inhibited | O=C(Nc1ccccc1)c1cc([N+](=O)[O-])ccc1Cl [GW9662] | – | –
